Test results reported in ChEMBL document CHEMBL4689842, “EUbOPEN Chemogenomics Library wave 1” (2021).
“And” between values parts separate entries of the source, which are not always exact repeats. Equal entries are not always repeated.

Tested on: U2OS
Test: Multiplex assay against U2OS
Assay type: toxicity, cell-based
Conditions: human
Procedure, shortened: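 On a CQ1 microscope at 37°C and 5% CO2, live cells were imaged after compound addition. They had been stained at seeding with Hoechst33342, BioTracker Green Microtubule Cytoskeleton Dye, MitoTracker Red and Annexin V Alexa Fluor 680. CellPathfinder machine-learning gating assigned cells to Hoechst high-intensity objects or normal cells, normal cells to healthy, pyknosed or fragmented nuclei, and pyknosed cells to mitotic or apoptotic. Tubulin, mitochondrial-mass and membrane-permeability phenotypes are per cents of healthy-nucleus cells.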

[1] = 12 h, 1 µM, compound concentration 1 uM, replicate 1
[2] = 12 h, 1 µM, compound concentration 1 uM, replicate 2
[3] = 12 h, 10 µM, compound concentration 10 uM, replicate 1
[4] = 12 h, 10 µM, compound concentration 10 uM, replicate 2
[5] = 24 h, 1 µM, compound concentration 1 uM, replicate 1
[6] = 24 h, 1 µM, compound concentration 1 uM, replicate 2
[7] = 24 h, 10 µM, compound concentration 10 uM, replicate 1
[8] = 24 h, 10 µM, compound concentration 10 uM, replicate 2
[9] = 48 h, 1 µM, compound concentration 1 uM, replicate 1
[10] = 48 h, 1 µM, compound concentration 1 uM, replicate 2
[11] = 48 h, 10 µM, compound concentration 10 uM, replicate 1
[12] = 48 h, 10 µM, compound concentration 10 uM, replicate 2

c1cn2cc(-c3ccc4cn[nH]c4c3)nc(Nc3ccc(N4CCOCC4)cc3)c2n1 [ENTOSPLETINIB]
Population Apoptotic (%) [1]: 32% | Population Fragmented Nuclei (%) [1]: 13% | Population Healthy Nuclei (%) [1]: 66% | Population Hoechst High Intensity Objects (%) [1]: 4% | Population Membrane Permeable-Phenotype (%) [1]: 13% | Population Mitochondria Different-Phenotype (%) [1]: 36% | Population Mitotic Cells (%) [1]: 67% | Population Normal (%) [1]: 95% | Population Pyknosed Nuclei (%) [1]: 20% | Population Tubulin-Different-Phenotype (%) [1]: 41% | Total Cell Count [1]: 172 | Population Apoptotic (%) [2]: 40% | Population Fragmented Nuclei (%) [2]: 16% | Population Healthy Nuclei (%) [2]: 73% | Population Hoechst High Intensity Objects (%) [2]: 5% | Population Membrane Permeable-Phenotype (%) [2]: 10% | Population Mitochondria Different-Phenotype (%) [2]: 23% | Population Mitotic Cells (%) [2]: 60% | Population Normal (%) [2]: 94% | Population Pyknosed Nuclei (%) [2]: 9% | Population Tubulin-Different-Phenotype (%) [2]: 25% | Total Cell Count [2]: 59 | Population Apoptotic (%) [3]: 76% | Population Fragmented Nuclei (%) [3]: 37% | Population Healthy Nuclei (%) [3]: 7% | Population Membrane Permeable-Phenotype (%) [3]: 12% | Population Mitochondria Different-Phenotype (%) [3]: 61% | Population Mitotic Cells (%) [3]: 23% | Population Pyknosed Nuclei (%) [3]: 55% | Population Tubulin-Different-Phenotype (%) [3]: 73% | Total Cell Count [3]: 161 | Population Apoptotic (%) [4]: 92% | Population Fragmented Nuclei (%) [4]: 30% | Population Healthy Nuclei (%) [4]: 2% | Population Hoechst High Intensity Objects (%) [4]: 25% | Population Membrane Permeable-Phenotype (%) [4]: 21% | Population Mitochondria Different-Phenotype (%) [4]: 82% | Population Mitotic Cells (%) [4]: 7% | Population Normal (%) [4]: 74% | Population Pyknosed Nuclei (%) [4]: 67% | Population Tubulin-Different-Phenotype (%) [4]: 78% | Total Cell Count [4]: 56 | Population Apoptotic (%) [5]: 37% | Population Fragmented Nuclei (%) [5]: 12% | Population Healthy Nuclei (%) [5]: 70% | Population Membrane Permeable-Phenotype (%) [5]: 4% | Population Mitochondria Different-Phenotype (%) [5]: 33% | Population Mitotic Cells (%) [5]: 62% | Population Pyknosed Nuclei (%) [5]: 16% | Population Tubulin-Different-Phenotype (%) [5]: 24% | Total Cell Count [5]: 182 | Population Apoptotic (%) [6]: 14% | Population Fragmented Nuclei (%) [6]: 14% | Population Healthy Nuclei (%) [6]: 74% | Population Hoechst High Intensity Objects (%) [6]: 4% | Population Membrane Permeable-Phenotype (%) [6]: 17% | Population Mitochondria Different-Phenotype (%) [6]: 15% | Population Mitotic Cells (%) [6]: 85% | Population Normal (%) [6]: 95% | Population Pyknosed Nuclei (%) [6]: 11% | Population Tubulin-Different-Phenotype (%) [6]: 21% | Total Cell Count [6]: 78 | Population Apoptotic (%) [7]: 70% | Population Fragmented Nuclei (%) [7]: 35% | Population Healthy Nuclei (%) [7]: 6% | Population Hoechst High Intensity Objects (%) [7]: 23% | Population Membrane Permeable-Phenotype (%) [7]: 7% | Population Mitochondria Different-Phenotype (%) [7]: 49% | Population Mitotic Cells (%) [7]: 29% | Population Normal (%) [7]: 76% | Population Pyknosed Nuclei (%) [7]: 57% | Population Tubulin-Different-Phenotype (%) [7]: 53% | Total Cell Count [7]: 186 | Population Apoptotic (%) [8]: 89% | Population Fragmented Nuclei (%) [8]: 33% | Population Healthy Nuclei (%) [8]: 2% | Population Hoechst High Intensity Objects (%) [8]: 26% | Population Membrane Permeable-Phenotype (%) [8]: 8% | Population Mitochondria Different-Phenotype (%) [8]: 36% | Population Mitotic Cells (%) [8]: 10% | Population Normal (%) [8]: 73% | Population Pyknosed Nuclei (%) [8]: 64% | Population Tubulin-Different-Phenotype (%) [8]: 20% | Total Cell Count [8]: 65 | Population Apoptotic (%) [9]: 46% | Population Fragmented Nuclei (%) [9]: 9% | Population Membrane Permeable-Phenotype (%) [9]: 4% | Population Mitochondria Different-Phenotype (%) [9]: 14% | Population Mitotic Cells (%) [9]: 53% | Population Pyknosed Nuclei (%) [9]: 12% | Population Tubulin-Different-Phenotype (%) [9]: 13% | Total Cell Count [9]: 206 | Population Apoptotic (%) [10]: 37% | Population Fragmented Nuclei (%) [10]: 11% | Population Healthy Nuclei (%) [10]: 77% | Population Hoechst High Intensity Objects (%) [10]: 3% | Population Membrane Permeable-Phenotype (%) [10]: 22% | Population Mitochondria Different-Phenotype (%) [10]: 20% | Population Mitotic Cells (%) [10]: 62% | Population Normal (%) [10]: 96% | Population Pyknosed Nuclei (%) [10]: 10% | Population Tubulin-Different-Phenotype (%) [10]: 22% | Total Cell Count [10]: 111 | Population Apoptotic (%) [11]: 59% | Population Fragmented Nuclei (%) [11]: 33% | Population Healthy Nuclei (%) [11]: 7% | Population Hoechst High Intensity Objects (%) [11]: 29% | Population Membrane Permeable-Phenotype (%) [11]: 7% | Population Mitochondria Different-Phenotype (%) [11]: 21% | Population Mitotic Cells (%) [11]: 40% | Population Normal (%) [11]: 70% | Population Pyknosed Nuclei (%) [11]: 58% | Population Tubulin-Different-Phenotype (%) [11]: 16% | Total Cell Count [11]: 232 | Population Apoptotic (%) [12]: 82% | Population Fragmented Nuclei (%) [12]: 34% | Population Healthy Nuclei (%) [12]: 2% | Population Hoechst High Intensity Objects (%) [12]: 28% | Population Membrane Permeable-Phenotype (%) [12]: 20% | Population Mitochondria Different-Phenotype (%) [12]: 30% | Population Mitotic Cells (%) [12]: 17% | Population Normal (%) [12]: 71% | Population Pyknosed Nuclei (%) [12]: 63% | Population Tubulin-Different-Phenotype (%) [12]: 20% | Total Cell Count [12]: 79

Cn1cc(C2=C(c3cn(C4CCN(Cc5ccccn5)CC4)c4ccccc34)C(=O)NC2=O)c2ccccc21 [ENZASTAURIN]
Population Apoptotic (%) [1]: 65% and 50% | Population Fragmented Nuclei (%) [1]: 20% and 9% | Population Healthy Nuclei (%) [1]: 30% and 78% | Population Hoechst High Intensity Objects (%) [1]: 4% and 5% | Population Membrane Permeable-Phenotype (%) [1]: 58% | Population Mitotic Cells (%) [1]: 34% and 50% | Population Normal (%) [1]: 95% and 94% | Population Tubulin-Different-Phenotype (%) [1]: 48% | Total Cell Count [1]: 159 and 95 | Population Apoptotic (%) [2]: 76% and 37% | Population Fragmented Nuclei (%) [2]: 18% and 16% | Population Healthy Nuclei (%) [2]: 45% and 70% | Population Hoechst High Intensity Objects (%) [2]: 11% and 17% | Population Membrane Permeable-Phenotype (%) [2]: 63% and 33% | Population Mitotic Cells (%) [2]: 23% and 62% | Population Normal (%) [2]: 88% and 82% | Population Pyknosed Nuclei (%) [2]: 35% and 13% | Population Tubulin-Different-Phenotype (%) [2]: 100% and 34% | Total Cell Count [2]: 147 and 102 | Population Apoptotic (%) [5]: 89% and 53% | Population Fragmented Nuclei (%) [5]: 15% and 5% | Population Normal (%) [5]: 83% and 96% | Total Cell Count [5]: 194 and 119 | Population Apoptotic (%) [6]: 62% | Population Fragmented Nuclei (%) [6]: 14% and 8% | Population Hoechst High Intensity Objects (%) [6]: 14% and 10% | Population Membrane Permeable-Phenotype (%) [6]: 19% | Population Mitotic Cells (%) [6]: 37% | Population Normal (%) [6]: 85% and 89% | Population Tubulin-Different-Phenotype (%) [6]: 17% | Total Cell Count [6]: 149 and 124

Cn1cncc1[C@@](O)(COc1ccc(C#N)cc1-c1ccc(OC(F)(F)F)cc1)c1ccc(C#N)cc1 [A-108]
Population Apoptotic (%) [3]: 38% and 53% | Population Healthy Nuclei (%) [3]: 70% and 84% | Population Hoechst High Intensity Objects (%) [3]: 3% | Population Membrane Permeable-Phenotype (%) [3]: 31% and 17% | Population Mitochondria Different-Phenotype (%) [3]: 42% and 25% | Population Mitotic Cells (%) [3]: 61% and 46% | Population Normal (%) [3]: 96% | Population Pyknosed Nuclei (%) [3]: 17% and 11% | Total Cell Count [3]: 188 and 136 | Population Apoptotic (%) [4]: 43% and 50% | Population Healthy Nuclei (%) [4]: 60% and 90% | Population Hoechst High Intensity Objects (%) [4]: 19% and 8% | Population Mitochondria Different-Phenotype (%) [4]: 63% and 21% | Population Mitotic Cells (%) [4]: 56% and 50% | Population Normal (%) [4]: 80% and 91% | Total Cell Count [4]: 101 and 164 | Population Fragmented Nuclei (%) [7]: 8% and 3% | Population Healthy Nuclei (%) [7]: 74% and 86% | Population Hoechst High Intensity Objects (%) [7]: 2% and 4% | Population Membrane Permeable-Phenotype (%) [7]: 29% and 11% | Population Mitochondria Different-Phenotype (%) [7]: 37% and 20% | Population Mitotic Cells (%) [7]: 28% and 77% | Population Normal (%) [7]: 97% and 95% | Population Pyknosed Nuclei (%) [7]: 17% and 10% | Total Cell Count [7]: 190 and 184 | Population Apoptotic (%) [8]: 80% and 45% | Population Fragmented Nuclei (%) [8]: 18% | Population Healthy Nuclei (%) [8]: 55% and 85% | Population Hoechst High Intensity Objects (%) [8]: 7% | Population Mitochondria Different-Phenotype (%) [8]: 75% and 28% | Population Mitotic Cells (%) [8]: 19% and 54% | Population Normal (%) [8]: 92% | Population Tubulin-Different-Phenotype (%) [8]: 73% and 25% | Total Cell Count [8]: 88 and 199
